Data set [1] has as its system Hepatitis C virus. As to the kind of experiment: Antiviral activity against HCV subtype 1b in human Huh7.5 cells expressing subgenomic HCV replicons and coexpressing luciferase reporter gene. The note with it: genotype 1b, Huh-7. It is filed as functional, cell-based, Hepacivirus hominis. The procedure, abridged: (§1)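 Stable Huh7.5 lines carrying genotype 1a or 1b subgenomic replicons with luciferase reporter, made by RNA electroporation and G418 selection. Assay run in phenol red-free DMEM without G418, sixteen half-log compound dilutions, in triplicate. Luciferase signal read after 72 h relative to DMSO controls, giving EC50.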
For orientation: In antiviral work, replicon cells carry a viral genome segment that copies itself.

Data set [2] has as its target T1, Solute carrier organic anion transporter family member 1B1 (Homo sapiens, UniProt Q9Y6L6).
T1 sequence (Q9Y6L6 whole entry): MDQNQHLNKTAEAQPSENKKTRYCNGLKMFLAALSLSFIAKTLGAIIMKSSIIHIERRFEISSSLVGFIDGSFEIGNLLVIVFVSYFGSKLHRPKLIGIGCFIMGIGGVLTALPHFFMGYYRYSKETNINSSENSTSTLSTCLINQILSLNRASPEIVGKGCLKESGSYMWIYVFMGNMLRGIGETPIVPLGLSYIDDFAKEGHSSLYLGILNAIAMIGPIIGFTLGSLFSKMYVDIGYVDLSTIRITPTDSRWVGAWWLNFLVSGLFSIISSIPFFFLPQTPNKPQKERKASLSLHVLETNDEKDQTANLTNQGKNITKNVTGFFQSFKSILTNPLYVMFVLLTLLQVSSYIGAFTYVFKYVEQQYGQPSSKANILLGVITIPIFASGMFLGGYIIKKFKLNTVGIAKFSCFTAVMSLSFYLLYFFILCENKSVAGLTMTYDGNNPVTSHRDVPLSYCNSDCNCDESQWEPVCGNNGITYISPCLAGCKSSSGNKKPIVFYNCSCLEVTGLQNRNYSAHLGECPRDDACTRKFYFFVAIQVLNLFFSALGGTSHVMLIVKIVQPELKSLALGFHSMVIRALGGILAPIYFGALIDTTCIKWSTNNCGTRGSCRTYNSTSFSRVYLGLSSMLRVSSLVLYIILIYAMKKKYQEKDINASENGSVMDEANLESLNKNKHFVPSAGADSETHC
As to the kind of experiment: Inhibition of OATP1B1 (unknown origin) expressed in CHO cells using 8-fluorescein-cAMP substrate by fluorescent photometry. Format: ADME, cell-based. The gist of the method:
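CHO-OATP1B1 cells and vector control cells cultured 2 days, then washed and equilibrated 15 min in HBSS + 10 mM HEPES. Exposed 10 min to 2.5 μM 8-fluorescein-cAMP with inhibitor at 0−30 μM (up to 1% DMSO). Cells washed and lysed, uptake measured by fluorescence, and IC50 taken from the concentration-response curve.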

The target in data set [3] is Peptidyl-prolyl cis-trans isomerase A (Homo sapiens, UniProt P62937). As to the kind of experiment: Binding affinity to human cyclophilin A by surface plasmon resonance method.
The target of data set [4] is Cytochrome P450 3A4 (Homo sapiens, UniProt P08684). As to the kind of experiment: Time dependent inhibition of CYP3A4 (unknown origin). It is filed as ADME. Particulars: TDE = time-dependent effect.
Data set [5] deals with Peptidyl-prolyl cis-trans isomerase F, mitochondrial (Homo sapiens, UniProt P30405). As to the kind of experiment: Binding affinity to human cyclophilin F by surface plasmon resonance method. The procedure, abridged: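 Surface plasmon resonance with biotinylated cyclophilin protein, single-cycle kinetics. Running buffer 10 mM HEPES pH 7.4, 150 mM NaCl, 0.05% P20, 3% DMSO, with inhibitor present. Compound injected at several concentrations, 1 min contact each at 50 μL/min, then 10 min final dissociation. kon, koff and KD obtained from a 1:1 binding model fit.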
On the technique in general: In SPR one partner is held on a chip, and binding of the other changes the refractive index at the surface.

Data set [6] concerns the target Peptidyl-prolyl cis-trans isomerase B (Homo sapiens, UniProt P23284). Put plainly: Binding affinity to human cyclophilin B by surface plasmon resonance method. The gist of the method: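 Biotinylated cyclophilin proteins examined by single-cycle kinetics SPR. Running buffer 10 mM HEPES pH 7.4, 150 mM NaCl, 0.05% P20, 3% DMSO, with inhibitor. Each concentration injected for 1 min at 50 μL/min, then 10 min dissociation. kon, koff and KD obtained from a 1:1 binding fit.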

In data set [7] the test system is PBMC. Put plainly: Cytotoxicity against PHA-stimulated human PBMC by 5-bromo-2'-deoxyuridine incorporation assay. Format: cell-based. The gist of the method:
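Fresh PBMCs from two human donors in X-VIVO 15 medium, stimulated with PHA. Seven concentrations taken from a half-log series. Incubated 60 h at 37 °C, 5% CO2, with BrdU added for the final 12 h. Incorporation read by anti-BrdU ELISA at 450 nm. Percent inhibition against PHA-stimulated untreated cells after background subtraction, four-parameter fit giving IC50.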

Data set [8] relates to Hepatitis C virus. Put plainly: Antiviral activity against HCV subtype 1a in human Huh7.5 cells expressing subgenomic HCV replicons and coexpressing luciferase reporter gene. Format: functional, cell-based, Hepacivirus hominis. Particulars: Huh-7. The procedure, abridged:
as §1

The subject of data set [9] is Hepatitis C virus. Put plainly: Antiviral activity against HCV subtype 1b in human Huh7.5 cells expressing subgenomic HCV replicons and coexpressing luciferase reporter gene in presence of 40% human serum. Format: functional, cell-based, Hepacivirus hominis. Particulars: genotype 1b, Huh-7. The gist of the method: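 Genotype 1b luciferase replicon in Huh7.5 cells with 40% human serum added to the assay medium, in phenol red-free DMEM without G418. Sixteen half-log dilutions in triplicate. Luciferase read after 72 h relative to DMSO-treated cells, giving EC50.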

A short description of data set [10]: Cytotoxicity against human MT4 cells by CDCF probe based assay. It is filed as cell-based.

We go through twelve molecules from ChEMBL document CHEMBL3351593, “Potent nonimmunosuppressive cyclophilin inhibitors with improved pharmaceutical properties and decreased transporter inhibition” (J Med Chem, 2014).

Peptidyl-prolyl cis-trans isomerase A, sequence (P62937 whole entry): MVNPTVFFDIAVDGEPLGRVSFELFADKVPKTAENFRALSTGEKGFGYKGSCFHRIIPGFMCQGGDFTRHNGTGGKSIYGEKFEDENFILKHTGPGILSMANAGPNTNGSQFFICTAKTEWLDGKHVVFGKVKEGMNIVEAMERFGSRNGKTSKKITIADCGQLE
Peptidyl-prolyl cis-trans isomerase F, mitochondrial, sequence (P30405 whole entry): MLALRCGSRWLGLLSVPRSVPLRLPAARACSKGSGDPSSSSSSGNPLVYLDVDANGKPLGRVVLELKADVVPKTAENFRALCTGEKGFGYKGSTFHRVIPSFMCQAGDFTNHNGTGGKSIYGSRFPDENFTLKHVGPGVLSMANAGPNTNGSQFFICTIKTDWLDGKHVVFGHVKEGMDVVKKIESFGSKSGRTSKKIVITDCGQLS
Peptidyl-prolyl cis-trans isomerase B, sequence (P23284 whole entry): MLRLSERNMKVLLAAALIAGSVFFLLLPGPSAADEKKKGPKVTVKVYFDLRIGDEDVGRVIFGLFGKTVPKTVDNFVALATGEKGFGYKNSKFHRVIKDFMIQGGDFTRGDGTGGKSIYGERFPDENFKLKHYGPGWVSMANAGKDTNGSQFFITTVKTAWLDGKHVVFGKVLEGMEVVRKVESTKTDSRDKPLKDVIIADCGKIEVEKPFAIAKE
Cytochrome P450 3A4, sequence (P08684 whole entry): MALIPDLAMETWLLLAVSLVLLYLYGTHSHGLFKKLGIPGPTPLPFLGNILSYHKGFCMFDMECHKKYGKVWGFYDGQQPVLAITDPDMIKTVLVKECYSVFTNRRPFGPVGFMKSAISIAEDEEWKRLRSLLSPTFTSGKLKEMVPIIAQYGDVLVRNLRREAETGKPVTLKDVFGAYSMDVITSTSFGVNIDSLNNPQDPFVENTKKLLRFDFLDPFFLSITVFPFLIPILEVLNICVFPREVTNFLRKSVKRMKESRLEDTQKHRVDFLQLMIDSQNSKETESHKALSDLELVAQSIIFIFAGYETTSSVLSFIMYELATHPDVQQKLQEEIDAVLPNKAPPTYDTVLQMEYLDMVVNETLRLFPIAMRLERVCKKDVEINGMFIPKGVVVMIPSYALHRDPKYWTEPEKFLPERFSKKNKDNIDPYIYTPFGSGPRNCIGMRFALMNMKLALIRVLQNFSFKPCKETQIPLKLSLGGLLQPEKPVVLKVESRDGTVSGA

As for `C/C=C/C[C@@H](C)[C@@H](O)[C@H]1C(=O)N[C@@H](CC)C(=O)N(C)[C@H](C)C(=O)N(C)[C@@H]([C@H](C)CC#N)C(=O)N[C@@H](C(C)C)C(=O)N(C)[C@@H](CC(C)C)C(=O)N[C@@H](C)C(=O)N[C@H](C)C(=O)N(C)[C@@H](CC(C)C)C(=O)N(C)[C@@H](CC(C)C)C(=O)N(C)[C@@H](C(C)C)C(=O)N1C`, a half-maximal effect in [1] (EC50) was put at 28 nM. For the same molecule, 1000 nM corresponded to half-maximal inhibition in data set [2] (IC50). The Kd (usually the constant that tells how readily two partners part at equilibrium) in [3] came to 1.3 nM.
For the molecule `C/C=C/C[C@@H](C)[C@@H](O)[C@H]1C(=O)N[C@@H](CC)C(=O)N(C)[C@H](C)C(=O)N(C)[C@@H]([C@H](C)COC)C(=O)N[C@@H](C(C)C)C(=O)N(C)[C@@H](CC(C)C)C(=O)N[C@@H](C)C(=O)N[C@H](C)C(=O)N(C)[C@@H](CC(C)C)C(=O)N(C)[C@@H](CC(C)C)C(=O)N(C)[C@@H](C(C)C)C(=O)N1C`, the EC50 (in general, the concentration needed to bring the measured effect to its halfway point) in data set [1] amounted to 36 nM. In data set [2], it took 2800 nM to reach half-maximal inhibition (IC50). Besides, the Kd in [3] came to 1.7 nM.
In data set [1], `C/C=C/C[C@@H](C)[C@@H](O)[C@H]1C(=O)N[C@@H](CC)C(=O)N(C)[C@H](C)C(=O)N(C)[C@@H]([C@H](C)CN2CCOCC2)C(=O)N[C@@H](C(C)C)C(=O)N(C)[C@@H](CC(C)C)C(=O)N[C@@H](C)C(=O)N[C@H](C)C(=O)N(C)[C@@H](CC(C)C)C(=O)N(C)[C@@H](CC(C)C)C(=O)N(C)[C@@H](C(C)C)C(=O)N1C` showed an EC50 of 33 nM. Further, in data set [2], the IC50 – broadly, the concentration at which inhibition is half-maximal – was determined as 4300 nM. This molecule showed a Kd in data set [3] of 3.1 nM.
Consider `C/C=C/C[C@@H](C)[C@@H](O)[C@H]1C(=O)N[C@@H](CC)C(=O)N(C)[C@H](C)C(=O)N(C)[C@@H]([C@H](C)CN2CCCOCC2)C(=O)N[C@@H](C(C)C)C(=O)N(C)[C@@H](CC(C)C)C(=O)N[C@@H](C)C(=O)N[C@H](C)C(=O)N(C)[C@@H](CC(C)C)C(=O)N(C)[C@@H](CC(C)C)C(=O)N(C)[C@@H](C(C)C)C(=O)N1C`, for which the midpoint of the response in data set [1], the EC50, lay at 37 nM. Besides, the midpoint of inhibition in data set [2], the IC50, lay at 1800 nM. In [3], the Kd came to 1.9 nM.
For the molecule `C/C=C/C[C@@H](C)[C@@H](O)[C@H]1C(=O)N[C@@H](CC)C(=O)N(C)[C@H](C)C(=O)N(C)[C@@H]([C@H](C)CN2CCC(F)(F)C2)C(=O)N[C@@H](C(C)C)C(=O)N(C)[C@@H](CC(C)C)C(=O)N[C@@H](C)C(=O)N[C@H](C)C(=O)N(C)[C@@H](CC(C)C)C(=O)N(C)[C@@H](CC(C)C)C(=O)N(C)[C@@H](C(C)C)C(=O)N1C`, the EC50 in data set [1] was 44 nM. The same molecule showed a Kd in data set [3] of 4 nM.
`C/C=C/C[C@@H](C)[C@@H](O)[C@H]1C(=O)N[C@@H](CC)C(=O)N(C)[C@H](C)C(=O)N(C)[C@@H]([C@H](C)CN2CC3CCC(C2)O3)C(=O)N[C@@H](C(C)C)C(=O)N(C)[C@@H](CC(C)C)C(=O)N[C@@H](C)C(=O)N[C@H](C)C(=O)N(C)[C@@H](CC(C)C)C(=O)N(C)[C@@H](CC(C)C)C(=O)N(C)[C@@H](C(C)C)C(=O)N1C` returned an EC50 in data set [1] of 42 nM. The IC50 in [2] was found to be 1800 nM. The molecule further gave an equilibrium dissociation constant (Kd) in [3] of 2.5 nM.
With `C/C=C/C[C@@H](C)[C@@H](O)[C@H]1C(=O)N[C@@H](CC)C(=O)N(C)[C@H](C)C(=O)N(C)[C@@H]([C@H](C)CN2CCC(C#N)CC2)C(=O)N[C@@H](C(C)C)C(=O)N(C)[C@@H](CC(C)C)C(=O)N[C@@H](C)C(=O)N[C@H](C)C(=O)N(C)[C@@H](CC(C)C)C(=O)N(C)[C@@H](CC(C)C)C(=O)N(C)[C@@H](C(C)C)C(=O)N1C`, the response in [1] was half-maximal at 29 nM (EC50). In data set [3], this molecule registered a Kd of 1.4 nM.
In turn, `C/C=C/C[C@@H](C)[C@@H](O)[C@H]1C(=O)N[C@@H](CC)C(=O)N(C)[C@H](C)C(=O)N(C)[C@@H]([C@H](C)CN(C)CCOC)C(=O)N[C@@H](C(C)C)C(=O)N(C)[C@@H](CC(C)C)C(=O)N[C@@H](C)C(=O)N[C@H](C)C(=O)N(C)[C@@H](CC(C)C)C(=O)N(C)[C@@H](CC(C)C)C(=O)N(C)[C@@H](C(C)C)C(=O)N1C` gave an EC50 in [1] of 42 nM. In data set [2], this molecule showed an IC50 of 2000 nM. This molecule displayed a dissociation constant (Kd) in [3] of 1.8 nM.
Consider `C/C=C/C[C@@H](C)[C@@H](O)[C@H]1C(=O)N[C@@H](CC)C(=O)N(C)[C@H](C)C(=O)N(C)[C@@H]([C@H](C)CCN2CCOCC2)C(=O)N[C@@H](C(C)C)C(=O)N(C)[C@@H](CC(C)C)C(=O)N[C@@H](C)C(=O)N[C@H](C)C(=O)N(C)[C@@H](CC(C)C)C(=O)N(C)[C@@H](CC(C)C)C(=O)N(C)[C@@H](C(C)C)C(=O)N1C`, for which, in [1], the EC50 amounted to 29 nM. In [3], this molecule yielded a Kd of 1.1 nM. Moreover, the “inhibition (INH)” value in data set [4] was “tde”.
Molecule `C/C=C/C[C@@H](C)[C@@H](O)[C@H]1C(=O)N[C@@H](CC)C(=O)N(C)[C@H](C)C(=O)N(C)[C@@H]([C@H](C)COCCN2CCOCC2)C(=O)N[C@@H](C(C)C)C(=O)N(C)[C@@H](CC(C)C)C(=O)N[C@@H](C)C(=O)N[C@H](C)C(=O)N(C)[C@@H](CC(C)C)C(=O)N(C)[C@@H](CC(C)C)C(=O)N(C)[C@@H](C(C)C)C(=O)N1C` registered an EC50 in data set [1] of 36 nM. In [2], this molecule had a half-maximal inhibitory concentration (IC50) of 6400 nM. The same molecule showed a Kd in data set [3] of 1.1 nM.
In the case of `C/C=C/C[C@@H](C)[C@@H](O)[C@H]1C(=O)N[C@@H](CC)C(=O)N(C)C(SCCN(C)C)C(=O)N(C)[C@@H](CC(C)(C)O)C(=O)N[C@@H](C(C)C)C(=O)N(C)[C@@H](CC(C)C)C(=O)N[C@@H](C)C(=O)N[C@H](C)C(=O)N(C)[C@@H](CC(C)C)C(=O)N(C)[C@@H](CC(C)C)C(=O)N(C)[C@@H](C(C)C)C(=O)N1C` (single isomer, unassigned) [SCY 635], the values for the Kd in [5] and in data set [6] were 3.1 nM and 2.9 nM, respectively. Also, the EC50 in data set [1] turned out to be 221 nM; in [8], 263 nM; in data set [9], 192 nM. The molecule further returned a half-maximal inhibitory concentration (IC50) in data set [7] of 4700 nM.
As to `C/C=C/C[C@@H](C)[C@@H](O)[C@H]1C(=O)N[C@@H](CC)C(=O)N(C)CC(=O)N(C)[C@@H]([C@@H](C)CC)C(=O)N[C@@H](C(C)C)C(=O)N(C)[C@@H](CC(C)C)C(=O)N[C@@H](C)C(=O)N[C@H](C)C(=O)N(C)[C@@H](CC(C)C)C(=O)N(C)[C@@H](CC(C)C)C(=O)N(C)[C@@H](C(C)C)C(=O)N1C` [NIM811], the Kd in data set [5] was determined as 4.2 nM; in [6] it was 7.4 nM; in data set [3], 7.5 nM. Besides, the EC50 in [1] was 97 nM; in [8], 217 nM; in data set [9], 210 nM. In addition, the half-maximal cytotoxic concentration (CC50) – broadly, the concentration at which the toxic effect on the cells reaches its halfway point – in data set [10] was determined as 13000 nM. In [7], this molecule registered an IC50 of 2400 nM.
